Reference: ChEMBL document CHEMBL2074473, “Inhibitory effect of a bitter melon extract on the P-glycoprotein activity in intestinal Caco-2 cells” (Br J Pharmacol, 2004)

target: T1, ATP-dependent translocase ABCB1 (Homo sapiens, UniProt P08183); assay: TP_TRANSPORTER: Daunomycin accumulation in Caco-2 cells; type: functional, cell-based
Outline: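 Caco-2 monolayers (passages 40–66) grown 14 days on collagen-coated 24-well plates. After two PBS washes and equilibration in HBSS with 4 mM bicarbonate and 10 mM HEPES, pH 7.4, cells were incubated with 40 nM [3H]-daunomycin ± sample for 2 h at 37°C. Ice-cold PBS/0.05% azide washes, Triton X-100 lysis, scintillation counting. Expressed as % of control, mean±s.d., n=3.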

T1 sequence (P08183 whole entry): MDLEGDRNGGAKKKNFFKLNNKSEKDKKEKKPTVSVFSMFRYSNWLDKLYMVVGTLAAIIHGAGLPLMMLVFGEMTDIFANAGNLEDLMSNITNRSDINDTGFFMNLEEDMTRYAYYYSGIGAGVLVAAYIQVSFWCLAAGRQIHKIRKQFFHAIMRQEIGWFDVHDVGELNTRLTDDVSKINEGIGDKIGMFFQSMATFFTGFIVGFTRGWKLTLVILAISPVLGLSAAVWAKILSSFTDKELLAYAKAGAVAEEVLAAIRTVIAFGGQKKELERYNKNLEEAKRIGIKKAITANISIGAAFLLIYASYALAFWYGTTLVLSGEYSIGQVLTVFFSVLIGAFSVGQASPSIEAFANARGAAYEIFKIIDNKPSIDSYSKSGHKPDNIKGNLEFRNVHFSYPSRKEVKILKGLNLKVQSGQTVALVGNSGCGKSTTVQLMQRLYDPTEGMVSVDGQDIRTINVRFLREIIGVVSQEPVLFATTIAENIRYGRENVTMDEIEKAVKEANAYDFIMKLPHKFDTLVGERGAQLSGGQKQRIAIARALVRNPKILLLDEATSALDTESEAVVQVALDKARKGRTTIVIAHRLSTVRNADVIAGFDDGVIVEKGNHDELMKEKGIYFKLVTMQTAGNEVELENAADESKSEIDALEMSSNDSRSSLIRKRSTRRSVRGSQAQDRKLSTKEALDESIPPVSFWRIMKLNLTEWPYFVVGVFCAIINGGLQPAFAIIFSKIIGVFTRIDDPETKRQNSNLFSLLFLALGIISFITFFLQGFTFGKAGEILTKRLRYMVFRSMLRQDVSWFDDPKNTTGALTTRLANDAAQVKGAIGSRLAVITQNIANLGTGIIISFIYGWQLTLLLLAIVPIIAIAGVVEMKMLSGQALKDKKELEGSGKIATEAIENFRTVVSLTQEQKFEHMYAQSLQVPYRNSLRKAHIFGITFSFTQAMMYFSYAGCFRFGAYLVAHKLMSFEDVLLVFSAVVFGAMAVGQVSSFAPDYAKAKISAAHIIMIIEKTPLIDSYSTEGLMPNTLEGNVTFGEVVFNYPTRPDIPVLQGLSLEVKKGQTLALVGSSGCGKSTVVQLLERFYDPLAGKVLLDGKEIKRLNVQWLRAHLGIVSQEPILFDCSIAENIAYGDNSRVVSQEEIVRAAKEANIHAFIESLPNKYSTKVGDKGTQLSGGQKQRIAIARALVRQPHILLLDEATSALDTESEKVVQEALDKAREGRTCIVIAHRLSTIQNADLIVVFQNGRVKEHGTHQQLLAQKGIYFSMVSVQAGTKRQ

Row | Compound | Activity
1 | CCCCCCCCCCCCCCCC(=O)OCC(COC(=O)CCCCCCCCCCCCCCC)OC(=O)CCCCCCCCCCCCCCC [TRIPALMITIN] | is not an inhibitor [-]
2 | OCC(O)CO [GLYCERIN] | is not an inhibitor [-]
3 | CCCCCCCCCCCCCCCCCC(=O)OCC(O)CO (stereo unspecified) [GLYCERYL MONOSTEARATE] | inhibitor [+]
4 | CCCCCCCCCCCCCCCC(=O)O [PALMITIC ACID] | is not an inhibitor [-]
5 | CCCCCCCCCCCCCC(=O)OCC(O)CO (stereo unspecified) | inhibitor [+]
6 | CCCCCCCCCCCCCCCC(=O)OCC(CO)OC(=O)CCCCCCCCCCCCCCC (stereo unspecified) [1,2-Dipalmitin] | is not an inhibitor [-]
7 | CCCCCCCCCCCCCCCC(=O)OCC(O)CO (stereo unspecified) [1-Monopalmitin] | inhibitor [+]
8 | CCCCCCCC(=O)OCC(O)CO (stereo unspecified) [MONOCTANOIN COMPONENT A] | inhibitor [+]
9 | CCCCCCCCCCCCCCCC(=O)OCC(O)COC(=O)CCCCCCCCCCCCCCC [1,3-Dipalmitin] | is not an inhibitor [-]
10 | CCCCCCCCCC(=O)OCC(O)CO (stereo unspecified) [MONOCTANOIN COMPONENT B] | inhibitor [+]
11 | CC/C=C/C/C=C/C/C=C/CCCCCCCC(=O)OCC(O)CO (stereo unspecified) [1-Monolinolenin] | inhibitor [+]
12 | CCCCC/C=C/C/C=C/CCCCCCCC(=O)OCC(O)CO (stereo unspecified) [1-Monolinolein] | inhibitor [+]
13 | CCCCCC/C=C\CCCCCCCC(=O)OCC(O)CO (stereo unspecified) [1-Monopalmitolein] | inhibitor [+]
14 | CCCCCCCCCCCC(=O)OCC(O)CO (stereo unspecified) [GLYCEROL MONOLAURATE] | inhibitor [+]
15 | CCCCCCCCCCCCCCCC(=O)O.OCC(O)CO [PALMITIC ACID + GLYCEROL] | is not an inhibitor [-]

target: T1, ATP-dependent translocase ABCB1; assay: TP_TRANSPORTER: Rhodamine 123 accumulation in Caco-2 cells; type: functional, cell-based
Outline: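 Caco-2 monolayers (passages 40–66) grown 14 days on collagen-coated 24-well plates. Cells were equilibrated in HBSS with 4 mM bicarbonate and 10 mM HEPES, pH 7.4, then exposed to 15 μM rhodamine-123 ± sample (2 mg ml−1 extracts) for 2 h at 37°C. After ice-cold PBS/0.05% azide washes, fluorescence was read at ex 485/em 544 nm. Expressed as % of control, mean±s.d., n=4.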

Row | Compound | Activity
16 | BITTER MELON | inhibitor [+]
